Compounds with a hit are over-represented: about 4.5% of the library has one in this group of screens.
RGS4 block – human RGS4 inhibition; AID 463165; actives 0.45% (n = 310,000); HEK293 M3R/RGS4 inducible, Fluo-4 calcium flux; stronger effect = higher value; triggered by carbachol at its EC20; P49798; B-score at 10 µM;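 active means B-score, a plate-corrected calcium signal, over three deviations above library mean, with baseline fluorescence within five deviations of library mean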;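 further: RGS4 expression induced by doxycycline in cells with stable M3 receptor; B-score is computed from the integrated fluorescence ratio over baseline after carbachol; higher B-score means a larger calcium signal and so more RGS4 inhibition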
RGS4 pot – potentiators or activators of RGS4; B-score at 10 µM; HEK293 M3R/inducible RGS4, carbachol calcium flux Fluo4; stronger effect = lower value; actives 0.92% (n = 310,000); AID 463111;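 active means B-score of the integrated calcium signal more than 4 SD below the library mean, with starting fluorescence not abnormally high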;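 further: negative B-score means reduced calcium response which marks RGS4 activation or potentiation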
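Material: M3R-expressing HEK293 line, RGS4 induced by doxycycline | Schedule: Overnight RGS4 induction, 30 min dye load 37 °C, 20 min compound RT | Measured by: Fluo4 fluorescence kinetic imaging of calcium | Read-out: Integrated calcium ratio converted to B score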
MrgX1 antag – antagonists of human MrgX1 receptor; Q96LB2; MRGX1-HEK293 calcium flux, Fluo-4, BAM8-22 antagonism; stronger effect = lower value; B-score at 10 µM; actives 1.3% (n = 310,000); AID 588676;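 active means calcium-response B-score plate-corrected more than 3 library SD below zero, starting fluorescence within 5 deviations, no agonist response on first addition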;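 further: peak minus trough fluorescence over baseline after final BAM8-22 challenge near maximal dose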
Target sequence (Q96LB2 whole entry, looked up): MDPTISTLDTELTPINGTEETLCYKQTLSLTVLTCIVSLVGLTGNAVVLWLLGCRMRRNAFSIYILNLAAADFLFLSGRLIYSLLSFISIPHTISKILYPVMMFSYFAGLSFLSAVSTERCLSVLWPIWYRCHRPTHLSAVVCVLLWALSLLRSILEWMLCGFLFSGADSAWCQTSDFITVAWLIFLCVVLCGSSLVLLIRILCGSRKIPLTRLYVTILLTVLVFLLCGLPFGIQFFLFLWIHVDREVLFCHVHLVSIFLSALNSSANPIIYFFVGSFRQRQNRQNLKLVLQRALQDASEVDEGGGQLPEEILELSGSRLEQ
PHOSPHO1 block – PHOSPHO1 (human) inhibition | Q8TCT1 | recombinant PHOSPHO1, absorbance phosphatase assay | inhibition, % at 13.3 µM | actives 1.1% (n = 290,000); in the data active means inhibition above about 60%
Target sequence (Q8TCT1 whole entry, looked up): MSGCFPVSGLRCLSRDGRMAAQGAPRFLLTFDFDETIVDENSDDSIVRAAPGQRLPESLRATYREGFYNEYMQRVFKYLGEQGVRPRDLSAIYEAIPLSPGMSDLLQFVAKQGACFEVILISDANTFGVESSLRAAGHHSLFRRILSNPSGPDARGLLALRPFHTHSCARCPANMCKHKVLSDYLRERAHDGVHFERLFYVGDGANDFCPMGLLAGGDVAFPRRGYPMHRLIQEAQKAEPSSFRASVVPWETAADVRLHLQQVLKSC
MrgX1 PAM – human MrgX1 positive allosteric modulation, primary screen. MrgX1-HEK293, Fluo-4 calcium flux, FDSS; stronger effect = higher value. B-score at 10 µM. Q96LB2. actives 0.63% (n = 310,000);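 active means plate-corrected calcium response at least 3 library SD above typical, normal starting fluorescence, not activating the receptor alone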;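 further: compound read alongside a low EC10 to EC30 dose of BAM8-22 agonist; peak minus trough fluorescence over baseline measured at the second addition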
MrgX1 ag – activates human MrgX1 receptor signaling. MrgX1-HEK293 cells, Fluo-4 calcium fluorescence, agonist mode; stronger effect = higher value. AID 588627. actives 0.44% (n = 310,000). B-score at 10 µM;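 active means calcium response B-score plate-corrected fluorescence ratio at least 3 library SD, with starting fluorescence B-score inside 5 SD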
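times = overnight plating, then 30 min 37 °C plus 30 min room-temperature dye loading | assay system = stable human MrgX1 HEK293 cell line | input = fifteen thousand cells per well | signal = kinetic calcium dye fluorescence, Fluo-4 NW | dosing = compound delivered in addition one of three | read-out = B-scored fluorescence response ratio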
MrgX1 allo conf – confirmation of human MrgX1 receptor positive allosteric modulators; shares compounds with MrgX1 PAM; actives 13% (n = 1,200); MrgX1-HEK293, Fluo-4 calcium fluorescence, FDSS; activation (ratio percentage), % at 10 µM; AID 602413;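 active means ratio at least 3 SD above the weak peptide control, stable starting fluorescence, no direct agonism earlier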;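 further: compound followed by low BAM8-22 agonist challenge near EC20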
HEK293 Ca flux – activity in parental HEK293 cells lacking MrgX1; actives 2% (n = 4,000); shares compounds with MrgX1 antag; Fluo-4 calcium fluorescence, FDSS; fluorescence ratio F(max-min)/F0 at 10 µM;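 active means duplicate-averaged calcium fluorescence ratio at least three times the standard deviation of buffer wells, a nonspecific response in parental cells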
HEK293 Ca counter – activity in parental HEK293 cells without MrgX1. fluorescence ratio F(max-min)/F0 at 10 µM. parental HEK293 calcium flux, Fluo-4 fluorescence ratio; stronger effect = higher value. AID 624114. actives 0.4% (n = 4,000). shares compounds with MrgX1 antag;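 active means calcium fluorescence ratio, averaged over duplicates, at least 3 SD of the buffer-well ratio, meaning a nonspecific response in receptor-free cells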;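 further: untransfected parental HEK293 lacking MrgX1 used as counterscreen for MrgX1 allosteric activators; fluorescence change taken during the second addition on a kinetic imager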
HEK293 Ca cntr2 – activity in parental HEK293 cells lacking MrgX1 receptor; shares compounds with MrgX1 antag; Fluo-4 calcium fluorescence (FDSS); stronger effect = higher value; fluorescence ratio F(max-min)/F0 at 10 µM; actives 8.7% (n = 4,000); AID 624115;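 active means calcium fluorescence ratio at least three times the spread of buffer wells, meaning a non-specific response in parental cells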
* marks the source's active call; other numbers are inactive results; i = inactive; / = no result given.

SMILES | RGS4 block | RGS4 pot | MrgX1 antag | PHOSPHO1 block | MrgX1 PAM | MrgX1 ag | MrgX1 allo conf | HEK293 Ca flux | HEK293 Ca counter | HEK293 Ca cntr2
C/C(=C\C(=O)c1ccccc1)NCc1ccc(F)cc1 | i | i | i | 39 | 7.4* | i | i | i | i | i
COC(=O)c1ccccc1N(C)S(C)(=O)=O | i | i | i | -22 | i | i | / | / | / | /
CN(C)S(=O)(=O)c1cccc(NC(=O)c2cc(=O)[nH]c3ccccc23)c1 | i | i | i | -44 | i | i | / | / | / | /
O=C(CSc1nnc(SCc2cccc3ccccc23)s1)N=Nc1c(O)[nH]c2ccccc12 | / | / | i | -3 | i | i | / | / | / | /
O=C(CC1C(=O)NCCN1Cc1ccc(F)cc1)NCCN1CCCc2ccccc21 (stereo not drawn) | i | i | i | -16 | i | i | / | / | / | /
O=C(Nc1ccc(Cl)cc1)NC1CCCC1Cc1ccco1 (stereo not drawn) | i | i | i | 20 | i | i | / | / | / | /
CN1CCN(C(=S)C(=O)Nc2ccc(Br)cc2)CC1 | i | i | i | -1 | 11* | i | i | i | i | i
Nc1nc(-c2ccccn2)nc(N)c1Cc1c(F)cccc1Cl | i | i | i | 45 | i | i | / | / | / | /
COC(=O)c1ccccc1NC(=O)c1ccccc1N(C)S(C)(=O)=O | i | i | i | -4 | 10* | i | i | i | i | i
Cc1n[nH]c(C)c1Cc1c(F)cccc1Cl | i | i | i | 18 | 25* | i | 16%* | i | i | i
CCOC(=O)c1ccccc1NC(=O)c1ccccc1N(C)S(C)(=O)=O | i | i | i | -6 | 7.2* | i | 9.4%* | i | i | i
Fc1ccc(-c2cc(C(F)(F)F)nc(-n3cccn3)n2)cc1 | i | i | i | 8 | 8.2* | i | 32%* | i | i | i
CN1CCN(C(=S)NC(=O)c2ccc(Br)cc2)CC1 | i | i | i | -12 | i | i | / | / | / | /
CN(C)S(=O)(=O)c1ccc(C(=O)OCC(=O)NCc2ccccc2)cc1 | i | i | i | 8 | 8.4* | i | i | i | i | i
CCCn1c(SCC(=O)Nc2cccc(NC(C)=O)c2)nnc1C(C)C | i | i | i | 18 | i | i | / | / | / | /
Cc1ccc(S(=O)(=O)Nc2cc(=O)[nH]c(SCC(=O)Nc3ccccc3Cl)n2)cc1 | / | / | / | 41 | / | / | / | / | / | /
CN(C)S(=O)(=O)c1cccc(NC(=O)c2c[nH]c3ccccc23)c1 | i | i | i | 32 | 9.9* | i | i | i | i | i
CN(CC(=O)Nc1ccc(F)c(F)c1F)C(=O)CCCSc1nc2ccccc2[nH]1 | i | i | i | / | i | i | / | / | / | /
CC(C)(C)OC(=O)N1CCC(CNC(=O)c2ccc(F)cc2)CC1 | i | i | i | 48 | 35* | i | i | i | i | i
CSc1ccccc1NC(=O)c1ccccc1N(C)S(C)(=O)=O | i | i | i | -20 | 8.2* | i | 10.0%* | i | i | i
C=CCN(CC=C)S(=O)(=O)c1ccc2nc(NC(=O)C(C)C)sc2c1 | / | / | i | 34 | 21* | i | i | i | i | i
O=C(Nc1ccc(Cl)cc1)NC1CCCCC1Cc1ccco1 (stereo not drawn) | i | i | i | -21 | 15* | i | 5.5%* | i | i | i
Fc1ccc(-c2cc(C(F)(F)F)nc(-n3cncn3)n2)cc1 | i | i | i | 4 | i | i | / | / | / | /
O=C(CC1C(=O)NCCN1Cc1ccccc1)NCCN1CCCCC1=O (stereo not drawn) | i | i | i | 21 | 9.4* | i | i | i | i | i
Cc1ccc(S(=O)(=O)C2(C(=O)NC3CCCC3)CC2)cc1 | i | i | i | -27 | i | i | / | / | / | /
SMILES | RGS4 block | RGS4 pot | MrgX1 antag | PHOSPHO1 block | MrgX1 PAM | MrgX1 ag | MrgX1 allo conf | HEK293 Ca flux | HEK293 Ca counter | HEK293 Ca cntr2
O=S(=O)(NC(=S)NC1CCCCC1)c1ccc(Cl)cc1 | i | i | i | 37 | 17* | i | 23%* | i | i | i
Cc1nc2cc(N=NC3=C(O)CCCC3=O)ccc2s1 | i | i | i | -5 | i | i | / | / | / | /
Cc1ccc(S(=O)(=O)NC(=S)NC2CCCCC2)cc1 | i | i | i | 16 | 10* | i | i | i | i | i
CC1CCCCN1CCNC(=O)c1ccc2c(c1)N(Cc1ccccc1)C(=O)c1ccccc1S2(=O)=O (stereo not drawn) | i | i | i | 55 | i | i | / | / | / | /
CCNC(=O)C/C(C)=N/NC(=O)C(=O)Nc1ccc(CC)cc1 | i | i | i | -1 | i | i | / | / | / | /
CCc1ccc(S(=O)(=O)NC(=S)NC2CCCCC2)cc1 | i | i | i | 6 | 16* | i | i | i | i | i
CCOC(=O)c1ccccc1NC(=O)c1ccc(N(C)S(C)(=O)=O)cc1 | i | i | i | -25 | i | i | / | / | / | /
c1ccc2nc(-c3ccc(-n4ccnc4)cc3)ccc2c1 | i | i | i | 11 | 8.9* | i | i | i | i | i
CCc1ccc(C(C)NC(=S)NC2CCCCC2)cc1 (stereo not drawn) | i | i | i | -2 | i | i | / | / | / | /
O=C(Cc1cccs1)Nc1ccc(-c2nnc(-c3ccccc3)o2)cc1 | i | i | i | / | i | i | / | / | / | /
CCCc1c(C(=O)Nc2ccc(F)cc2F)cnn1-c1ccccc1 | i | i | i | 42 | 11* | i | i | i | i | i
CC(C(N)=O)N1C(=O)NC2(CCCc3ccccc32)C1=O (stereo not drawn) | i | i | i | 56 | i | i | / | / | / | /
COc1cc2c(cc1OC)C1(Nc3c-2c(C)nn3-c2ccccc2)C(=O)Nc2ccccc21 (stereo not drawn) | / | / | i | 20 | 6.7* | i | i | i | i | i
